# Results collected from several papers.
# Lines come from different studies, so protocols differ.
SMILES,target or system,test,conditions,measurement,value
CCc1cc(Nc2cc(=O)n(CCCCO)c(=O)[nH]2)ccc1C,Eggerthella lenta,"microbial growth, agar dilution",48 h,MIC,> 32 µg/mL
CCCCc1cccc(-c2cnc3c(n2)CCCC3)c1,Haemonchus contortus,parasite motility,"48 h, larva",IC50,23.3 µM
O=C(Nc1ccccc1-c1ccc(F)c(F)c1)c1nccnc1C(F)(F)F,Penicillium digitatum,microbial growth,,EC50,> 100 µg/mL
C[C@@H](Oc1cc(-c2cnn(C3CCNCC3)c2)cnc1N)c1c(Cl)ccc(F)c1Cl,NCI-H2228,"cell growth or viability, MTT","0.04 µg/mL, 72 h",inhibition,45.9%
Cc1ccc(C(CS(=O)(=O)c2ccccc2)=NNC2=NC(=O)C(=NNc3ccc([N+](=O)[O-])cc3)S2)cc1,SK-MEL-23,"cell growth or viability, MTT","6.3 µM, 48 h",viability,56.6%
O=c1[nH]c(NCc2ccc(Cl)c(Cl)c2)nc2ncn(CCCCCN3CCOCC3)c12,Eggerthella lenta,"microbial growth, agar dilution",48 h,MIC,> 32 µg/mL
Cc1ccc(C(CS(=O)(=O)c2ccccc2)=NN=C2N=C(c3ccc(Br)cc3)CS2)cc1,SK-MEL-23,"cell growth or viability, MTT","6.3 µM, 48 h",viability,63.7%
CCCCOc1ccc(-c2cnc3c(n2)CCCC3)cc1,Haemonchus contortus,parasite motility,"72 h, larva",IC50,6.9 µM
Cc1ccc(C(CS(=O)(=O)c2ccccc2)=NNc2nc(C)c(N=Nc3cccc(C)c3)s2)cc1,SK-MEL-23,"cell growth or viability, MTT","25 µM, 48 h",viability,44%
CCCCOc1cccc(-c2cnc3c(n2)CCCC3)c1,Haemonchus contortus,parasite motility,"72 h, larva",IC50,17.7 µM
Cc1cc(Nc2ncc(Cl)c(Nc3ccccc3S(=O)(=O)C(C)C)n2)c(OC(C)C)cc1C1CCNCC1,NCI-H2228,"cell growth or viability, MTT","5 µg/mL, 72 h",inhibition,93.5%
Cc1ccc(C(CS(=O)(=O)c2ccccc2)=NNC2=NC(=O)C(=NNc3ccccc3)S2)cc1,SK-MEL-23,"cell growth or viability, MTT","6.3 µM, 48 h",viability,36.3%
